# Source: ChEMBL document CHEMBL1144710, “epigenetic multiple ligands: mixed histone/protein methyltransferase, acetyltransferase, and class III deacetylase (sirtuin) inhibitors” (J Med Chem, 2008)
# Active and inactive are the calls of the source. Unless noted, the calls are words filed in the database; no cut-off is given here.
# Legend:
# U-937 [1] = assay: Inhibition of histone H3K4 methylation in human U937 cells at 50 uM after 24 hrs; type: functional, cell-based
# In short: (§1)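 U937 cells treated at 50 µM for 24 h. Histones extracted with Triton buffer, then 0.2 M HCl overnight at 4 °C. 3–10 µg run on 15% SDS-PAGE and immunoblotted with anti-monomethyl-H3K4, monomethyl-H4R3 or dimethyl-H3R17 (1:500, overnight 4 °C), ECL detection. Loading controls: total H4 (H3K4), Ponceau Red (Arg marks).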
# RmtA = RmtA (Emericella nidulans, UniProt Q5VLE3); assay: Inhibition of Aspergillus nidulans RmtA
# RmtA, sequence (Q5VLE3 whole entry, the tested form may be a part): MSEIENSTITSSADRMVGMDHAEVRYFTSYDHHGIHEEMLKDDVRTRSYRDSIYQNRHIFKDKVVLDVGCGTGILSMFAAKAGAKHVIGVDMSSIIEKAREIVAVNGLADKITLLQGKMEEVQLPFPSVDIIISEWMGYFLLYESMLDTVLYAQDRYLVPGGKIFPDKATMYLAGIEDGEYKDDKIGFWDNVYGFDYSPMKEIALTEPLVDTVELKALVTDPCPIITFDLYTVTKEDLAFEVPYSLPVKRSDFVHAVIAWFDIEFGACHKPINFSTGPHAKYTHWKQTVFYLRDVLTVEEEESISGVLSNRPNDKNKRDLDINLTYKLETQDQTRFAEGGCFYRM
# In short: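 Enzyme was GST-RmtA fusion expressed in E. coli BL21 and glutathione-affinity purified (500 ng), preincubated with compound for 15 min at room temperature. Then 20 µg chicken erythrocyte core histones and 0.55 µCi [3H]AdoMet were added, 30 min at 30 °C. Stopped with 25% TCA, filtered, counted by liquid scintillation.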
# [2] = target: T1, NAD-dependent protein deacetylase sirtuin-2 (Homo sapiens) (UniProt Q8IXJ6); assay: Inhibition of human SIRT2 at 25 uM
# T1 sequence (whole entry): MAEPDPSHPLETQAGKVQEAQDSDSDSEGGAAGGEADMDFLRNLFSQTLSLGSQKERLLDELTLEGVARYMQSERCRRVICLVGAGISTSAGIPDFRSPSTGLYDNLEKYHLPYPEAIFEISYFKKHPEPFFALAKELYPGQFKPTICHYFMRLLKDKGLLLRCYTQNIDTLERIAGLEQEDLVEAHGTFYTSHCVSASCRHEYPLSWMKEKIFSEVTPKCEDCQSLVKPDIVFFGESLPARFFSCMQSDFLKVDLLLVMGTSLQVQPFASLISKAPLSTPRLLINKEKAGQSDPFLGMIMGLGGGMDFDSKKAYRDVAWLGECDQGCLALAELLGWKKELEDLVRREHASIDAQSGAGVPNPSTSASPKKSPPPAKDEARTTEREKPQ
# In short: (§2)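 Fluorescent two-stage assay. SIRT1 (1 U/well) or SIRT2 (5 U/well) with Fluor de Lys-SIRT1/2 substrate, NAD+ and compound at 25 µM, 37 °C for 2 h. Developer II containing nicotinamide then stopped the reaction and generated signal, read at ex 360/em 460 nm.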
# [3] = target: T2, NAD-dependent protein deacetylase sirtuin-1 (Homo sapiens) (UniProt Q96EB6); assay: Inhibition of human SIRT1 at 25 uM; in short: as §2
# T2 sequence (whole entry): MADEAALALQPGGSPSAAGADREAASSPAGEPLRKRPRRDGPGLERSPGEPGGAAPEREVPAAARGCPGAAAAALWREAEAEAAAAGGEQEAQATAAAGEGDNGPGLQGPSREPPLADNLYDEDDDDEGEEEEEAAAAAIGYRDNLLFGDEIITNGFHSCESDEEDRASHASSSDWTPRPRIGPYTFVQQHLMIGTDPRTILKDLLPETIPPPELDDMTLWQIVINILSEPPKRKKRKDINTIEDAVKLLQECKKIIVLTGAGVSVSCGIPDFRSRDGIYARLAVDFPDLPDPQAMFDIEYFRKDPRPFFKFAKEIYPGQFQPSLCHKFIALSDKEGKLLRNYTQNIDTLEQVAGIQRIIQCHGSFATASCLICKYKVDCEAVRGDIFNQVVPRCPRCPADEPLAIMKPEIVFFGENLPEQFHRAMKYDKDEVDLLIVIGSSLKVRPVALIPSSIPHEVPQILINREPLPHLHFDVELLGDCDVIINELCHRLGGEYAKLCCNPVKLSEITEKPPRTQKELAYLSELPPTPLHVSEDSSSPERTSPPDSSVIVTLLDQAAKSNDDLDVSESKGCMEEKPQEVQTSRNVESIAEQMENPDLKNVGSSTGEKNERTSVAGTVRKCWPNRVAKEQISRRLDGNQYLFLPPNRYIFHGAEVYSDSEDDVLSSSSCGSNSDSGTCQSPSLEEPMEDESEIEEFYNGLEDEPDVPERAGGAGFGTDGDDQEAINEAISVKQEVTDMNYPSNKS
# [4] = target: T3, Histone-arginine methyltransferase CARM1 (Homo sapiens) (UniProt Q86X55); assay: Inhibition of human recombinant CARM1 assessed as poly(A) binding protein 1 methylation at 100 uM
# T3 sequence (whole entry): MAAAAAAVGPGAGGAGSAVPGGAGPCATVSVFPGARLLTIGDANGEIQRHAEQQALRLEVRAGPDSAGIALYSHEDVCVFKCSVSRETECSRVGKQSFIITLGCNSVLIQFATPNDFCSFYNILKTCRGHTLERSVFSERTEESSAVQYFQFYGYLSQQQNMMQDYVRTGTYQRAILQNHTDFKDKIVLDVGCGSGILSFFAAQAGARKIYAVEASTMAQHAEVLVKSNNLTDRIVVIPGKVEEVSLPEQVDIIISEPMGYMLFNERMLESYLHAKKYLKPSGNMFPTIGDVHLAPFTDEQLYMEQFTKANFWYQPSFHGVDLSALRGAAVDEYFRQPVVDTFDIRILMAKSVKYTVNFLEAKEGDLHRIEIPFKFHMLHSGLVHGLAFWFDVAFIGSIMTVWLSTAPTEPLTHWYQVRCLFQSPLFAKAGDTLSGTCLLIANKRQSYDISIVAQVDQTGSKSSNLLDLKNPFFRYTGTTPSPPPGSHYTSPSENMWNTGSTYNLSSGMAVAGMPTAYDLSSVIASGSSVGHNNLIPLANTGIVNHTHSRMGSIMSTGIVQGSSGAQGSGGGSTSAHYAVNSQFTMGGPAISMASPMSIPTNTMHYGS
# In short: (§3)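 Recombinant enzymes (0.2 µg) with substrate (0.5 µg: Npl3p for PRMT1, PABP1 for CARM1, histone H3 for SET7), 0.5 µM [3H]AdoMet and 100 µM compound in PBS pH 7.4 with 3.3% v/v DMSO, 90 min at 30 °C. Products separated by 10% SDS-PAGE, transferred to PVDF, detected by fluorography on film overnight.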
# U-937 [5] = assay: Inhibition of histone H3R17 methylation in human U937 cells at 50 uM after 24 hrs; type: functional, cell-based; in short: as §1
# U-937 [6] = assay: Cell cycle arrest in human U937 cells assessed as accumulation at G2 phase at 25 uM after 30 hrs; type: functional, cell-based
# In short: (§4)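 U937 cells in RPMI with 10% fetal calf serum, HEPES and glutamine, kept at 200000 cells/mL; treated at 25 µM for 30 h, then the distribution across cell cycle phases was analysed.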
# U-937 [7] = assay: Induction of granulocytic differentiation in human U937 cells assessed as CD11c expression at 5 uM after 30 hrs; type: functional
# In short: (§5)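 U937 cells treated for 30 h, then stained with PE-conjugated CD11c (PE mouse IgG1 as control) for 30 min at 4 °C in the dark and resuspended in PBS with PI (0.25 µg/mL). Read-out is percent CD11c-positive/PI-negative cells, with dead PI-positive cells excluded. Coloured compounds limited the top dose to 5 µM or lower.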
# [8] = target: T4, Histone-lysine N-methyltransferase SETD7 (Homo sapiens) (UniProt Q8WTS6); assay: Inhibition of human recombinant SET7 assessed as histone H3 protein methylation at 100 uM; in short: as §3
# T4 sequence (whole entry): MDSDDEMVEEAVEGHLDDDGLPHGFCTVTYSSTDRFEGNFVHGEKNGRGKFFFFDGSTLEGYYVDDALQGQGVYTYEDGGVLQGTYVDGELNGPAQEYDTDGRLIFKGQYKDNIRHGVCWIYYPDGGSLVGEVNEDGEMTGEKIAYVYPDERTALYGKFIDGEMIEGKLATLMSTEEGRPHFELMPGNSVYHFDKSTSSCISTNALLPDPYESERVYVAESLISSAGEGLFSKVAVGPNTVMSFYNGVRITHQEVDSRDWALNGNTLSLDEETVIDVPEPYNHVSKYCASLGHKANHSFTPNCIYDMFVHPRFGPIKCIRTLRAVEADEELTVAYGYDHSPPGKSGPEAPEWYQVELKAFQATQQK
# U-937 [9] = assay: Inhibition of histone H4R3 methylation in human U937 cells at 50 uM after 24 hrs; type: functional, cell-based; in short: as §1
# [10] = target: Protein arginine N-methyltransferase 1 (Homo sapiens) (UniProt Q99873); assay: Inhibition of human recombinant PRMT1 assessed as nuclear ribonucleoprotein Npl3p methylation at 100 uM; in short: as §3
# Protein arginine N-methyltransferase 1 (Homo sapiens), sequence (Q99873 whole entry, looked up): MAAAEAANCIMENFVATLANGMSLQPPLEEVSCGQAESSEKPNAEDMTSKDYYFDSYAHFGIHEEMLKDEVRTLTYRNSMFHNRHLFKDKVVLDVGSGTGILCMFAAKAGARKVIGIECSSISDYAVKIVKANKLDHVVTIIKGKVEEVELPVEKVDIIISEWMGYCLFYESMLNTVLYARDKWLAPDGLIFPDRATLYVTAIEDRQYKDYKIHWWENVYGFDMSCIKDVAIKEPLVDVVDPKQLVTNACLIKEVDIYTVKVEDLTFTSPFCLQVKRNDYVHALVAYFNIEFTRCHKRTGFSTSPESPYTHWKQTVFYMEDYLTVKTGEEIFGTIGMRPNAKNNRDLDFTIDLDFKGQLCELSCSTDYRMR
# U-937 [11] = assay: Inhibition of human p300/CBP in U937 cells at 50 uM assessed as histone H3 acetylation; type: cell-based
# In short: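 Source was U937 nuclear extract (10 µg per assay) as p300/CBP HAT, with histone H3 substrate and compound at 50 µM or DMSO control for 90 min. Acetyl-H3 detected by indirect ELISA, quantified against acetylated H3 peptide standard curves, […].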
# [12] = target: Protein arginine N-methyltransferase 1 (Homo sapiens) (UniProt Q99873); assay: Inhibition of human recombinant PRMT1 assessed as histone H4 methylation at 50 uM
# U-937 [13] = assay: Induction of apoptosis in human U937 cells at 25 uM after 30 hrs; type: functional
# In short: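 Apoptosis read as caspase 3 activation by FACS, in U937 cells (RPMI, 10% fetal calf serum, 200000 cells/mL) exposed to 25 µM for 30 h.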
# U-937 [14] = assay: Cell cycle arrest in human U937 cells assessed as accumulation at S phase at 25 uM after 30 hrs; type: functional, cell-based; in short: as §4
# U-937 [15] = assay: Induction of cell cycle arrest in human U937 cells at 25 uM after 30 hrs; type: functional, cell-based; in short: as §4
# U-937 [16] = assay: Induction of granulocytic differentiation in human U937 cells assessed as CD11c expression at 1 uM after 30 hrs; type: functional; in short: as §5
# U-937 [17] = assay: Induction of granulocytic differentiation in human U937 cells assessed as CD11c expression at 0.5 uM after 30 hrs; type: functional; in short: as §5
Structure (SMILES),Activity (U-937 [1]),IC50 (RmtA),inhibition [2],inhibition [3],Activity [4],Activity (U-937 [5]),Activity (U-937 [6]),Activity (U-937 [7]),Activity [8],Activity (U-937 [9]),Activity [10],inhibition (U-937 [11]),inhibition [12],Activity (U-937 [13]),Activity (U-937 [14]),Activity (U-937 [15]),Activity (U-937 [16]),Activity (U-937 [17])
CN1C/C(=C\c2cc(Br)c(O)c(Br)c2)C(=O)/C(=C/c2cc(Br)c(O)c(Br)c2)C1,Active,39 µM,64%,63%,Active,Active,Active,53.2%,Active,Active,Active,87%,73%,1%,,,,
O=C1/C(=C/c2cc(Br)c(O)c(Br)c2)CCC/C1=C\c1cc(Br)c(O)c(Br)c1,Active,14 µM,56%,50%,Active,Active,,70.9%,Active,Active,Active,96%,44%,2%,Active,,,
O=C1OC2(c3ccccc31)c1cc(Br)c(O)c(Br)c1Oc1c2cc(Br)c(O)c1Br [EOSIN],,18 µM,31%,33%,Active,Active,,,Active,Active,Active,20%,96%,0.5%,,inactive,5.7%,
O=C(/C=C/c1ccc(O)c(Br)c1)/C=C/c1cc(Br)c(O)c(Br)c1,inactive,40 µM,65%,60%,Active,Active,,68.1%,Active,Active,Active,62%,17%,1%,Active,,,
O=C(/C=C/c1cc(Br)c(O)c(Br)c1)/C=C/c1cc(Br)c(O)c(Br)c1,Active,69 µM,100%,61%,Active,Active,Active,95.2%,Active,Active,,100%,76%,1.1%,,,,77%
O=C(/C=C/c1cc(Br)c(O)c(Br)c1)CC(=O)/C=C/c1cc(Br)c(O)c(Br)c1,,48 µM,61%,52%,Active,Active,,33%,Active,Active,Active,58%,70%,10.5%,Active,,,
